Experimental data as given in ChEMBL document CHEMBL2401665, “Design, synthesis and biological studies of novel tubulin inhibitors” (Bioorg Med Chem Lett, 2013).

Assays:
MDA-MB-231 = assay: Cytotoxicity against hormone-independent human MDA-MB-231 cells assessed as growth inhibition by MTS assay; format: functional, cell-based
Outline: (§1)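 Cells seeded at 2,500 per well and exposed to a range of compound concentrations. Read-out is the MTS assay […]. IC50 is the mean of 3 independent experiments, each run in triplicate.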

PC-3 = assay: Cytotoxicity against hormone-independent human PC3 cells assessed as growth inhibition by MTS assay; format: functional, cell-based; outline: as §1
Tubulin = Tubulin (Sus scrofa, UniProt P02554+P02550); assay: Inhibition of porcine brain tubulin polymerization

IC50 (Tubulin)	Structure (SMILES)	IC50 (MDA-MB-231) [nM]	IC50 (PC-3) [nM]
16400 nM	COc1ccc2c(c1)[nH]c(=O)n2Cc1cc(OC)c(OC)c(OC)c1	52.8	44.2
> 40000 nM	COc1ccc2c(c1)n(C)c(=O)n2Cc1cc(OC)c(OC)c(OC)c1	3030	555
19140 nM	COc1ccc2c(c1)[nH]c(=O)n2C(=O)c1cc(OC)c(OC)c(OC)c1	108	126
> 40000 nM	COc1ccc2c(c1)oc(=O)n2Cc1cc(OC)c(OC)c(OC)c1	4520	4490
–	COc1ccc2c(c1)oc(=O)n2C(=O)c1cc(OC)c(OC)c(OC)c1	> 20000	> 20000
ND(Insoluble)	COc1ccc2c(c1)C(=O)C(=O)N2Cc1cc(OC)c(OC)c(OC)c1	935	318
31200 nM	COc1ccc2c(c1)CC(=O)N2Cc1cc(OC)c(OC)c(OC)c1	193	165
–	COc1ccc2c(c1)NC(=O)/C2=C/c1cc(OC)c(OC)c(OC)c1	0.88	–
